Data published in ChEMBL document CHEMBL4831487, “Fragment-based drug design targeting syntenin PDZ2 domain involved in exosomal release and tumour spread” (Eur J Med Chem, 2021).
Calls of active or inactive are those of the source. No cut-off for these calls is given here.

Legend:
[1] = molecular target: Syntenin-1/Syndecan-2 (Homo sapiens) (UniProt O00560+P34741); assay: Inhibition of recombinant human full-length GST-tagged syntenin-1/Syndecan-2 complex interaction expressed in Escherichia coli ER2566 at 400 uM measured after 16 hrs by HTRF assay
Method in brief: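 GST-syntenin-1 full length expressed in E. coli ER2566 (0.4 mM IPTG, overnight at 30 °C), purified on GSTrap; HTRF binding to syndecan-2. Compounds at 400 μM, single well, plates spun then incubated 16 h at 4°C. Excitation 337 nm, emission 665/620 ratio; % inhibition from DMSO-only max and no-protein min signals.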

[2] = molecular target: T1, Syntenin-1/Syndecan-2 (Homo sapiens, UniProt O00560); assay: Inhibition of recombinant human full-length GST-tagged syntenin-1/Syndecan-2 complex interaction expressed in Escherichia coli ER2566 measured after 16 hrs by HTRF assay
Method in brief: (§1)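 HTRF assay of E. coli ER2566-expressed GST-syntenin-1 full length binding to syndecan-2; serial DMSO dilutions of compound in triplicate, 16 h at 4°C after spin. 665/620 nm ratio (excitation 337 nm) converted to % inhibition versus DMSO-only and no-protein controls to derive IC50; for line 4, buffer contained 0.01% NP40.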

[3] = system: MCF7; assay: Down regulation of flotillin-1 level in human MCF7 cells at 100 uM measured after 16 hrs by Western blot analysis; format: functional, cell-based
Method in brief: (§2)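 MCF-7 cells (DMEM-F12, 10% FCS, 37°C, 5% CO2) treated at 100 μM or DMSO 0.2% vehicle for 16 h in medium with 10% exosome-depleted FCS. Exosomes isolated from medium by sequential centrifugation at 4 °C (500 g, 10,000 g, 100,000 g pellet, PBS wash); loading normalized to parent cell number. SDS-PAGE western blot; mean signal relative to vehicle, N independent experiments, one-way ANOVA with Tukey posttest.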

[4] = molecular target: T1, Syntenin-1/Syndecan-2; assay: Inhibition of recombinant human full-length GST-tagged syntenin-1/Syndecan-2 complex interaction expressed in Escherichia coli ER2566 in presence of NP40 detergent measured after 16 hrs by HTRF assay; method in brief: as §1
[5] = system: MCF7; assay: Down regulation of syntenin-1 level in human MCF7 cells at 100 uM measured after 16 hrs by Western blot analysis; format: functional, cell-based; method in brief: as §2

T1 sequence (O00560 whole entry): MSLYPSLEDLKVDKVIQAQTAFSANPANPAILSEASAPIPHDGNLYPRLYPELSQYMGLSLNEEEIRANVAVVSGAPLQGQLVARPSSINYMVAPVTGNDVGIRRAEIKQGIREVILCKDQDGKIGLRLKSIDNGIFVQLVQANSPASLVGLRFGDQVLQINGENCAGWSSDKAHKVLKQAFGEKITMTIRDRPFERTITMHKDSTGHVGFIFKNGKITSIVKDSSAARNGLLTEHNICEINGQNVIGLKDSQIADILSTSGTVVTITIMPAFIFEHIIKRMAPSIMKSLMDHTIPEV
T1 sequence (P34741 whole entry, further chain): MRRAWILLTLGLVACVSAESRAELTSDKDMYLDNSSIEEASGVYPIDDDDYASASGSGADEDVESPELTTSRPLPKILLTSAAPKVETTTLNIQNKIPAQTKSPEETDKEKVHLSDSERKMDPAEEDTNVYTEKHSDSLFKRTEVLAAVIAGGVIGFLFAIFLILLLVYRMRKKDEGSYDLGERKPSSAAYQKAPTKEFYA

| inhibition [1] | IC50 [2] | SMILES | further results |
| --- | --- | --- | --- |
| 56% |  | C[C@H](NC(=O)CCSc1ccc(Cl)cc1)C(=O)O |  |
|  | 96 µM | CC(C)[C@H](NC(=O)CCSc1ccc(-c2cccc(CO)c2)cc1)C(=O)O |  |
|  | 177 µM | CC(=O)Nc1ccc(-c2ccc(SCCC(=O)N[C@H](C(=O)O)C(C)C)cc2)cn1 |  |
| 11% |  | C[C@H](NC(=O)CCOc1ccccc1)C(=O)O |  |
| 76% |  | CC(C)[C@H](NC(=O)CCSc1ccccc1)C(=O)O |  |
| 16% |  | CC(C)[C@H](NC(=O)COc1ccc(Cl)cc1)C(=O)O |  |
|  | 112 µM | COCCOc1ccc(-c2ccc(SCCC(=O)N[C@H](C(=O)O)C(C)C)cc2)cn1 |  |
|  | > 200 µM | CC(C)[C@H](NC(=O)CCSc1ccc(-c2ccc(S(=O)(=O)N3CCCCC3)cc2)cc1)C(=O)O |  |
| 6% |  | C[C@H](NC(=O)CCOc1ccc(Cl)cc1)C(=O)O |  |
|  | 69 µM | CC(C)[C@H](NC(=O)CCSc1ccc(-c2ccc(CNC(=O)OC(C)(C)C)cc2)cc1)C(=O)O |  |
| 0% |  | C[C@H](NC(=O)COc1ccc(Cl)cc1)C(=O)O |  |
| 94% | 33 µM | CC(C)[C@H](NC(=O)CCSc1ccc(Cl)cc1)C(=O)O | Activity [3]: inactive; IC50 [4]: 45 µM; Activity [5]: Active |
|  | 7.4 µM | CC(C)[C@H](NC(=O)CCSc1ccc(-c2ccc(OS(C)(=O)=O)cc2)cc1)C(=O)O | IC50 [4]: 204 µM |
|  | 47 µM | CC(C)[C@H](NC(=O)CCSc1ccc(Br)cc1)C(=O)O | Activity [3]: inactive; IC50 [4]: 51 µM; Activity [5]: Active |
| 56% |  | CC(C)[C@H](NC(=O)CSc1ccc(Cl)cc1)C(=O)O | IC50 [4]: 864 µM |
| 20% |  | CC(C)[C@H](NC(=O)CSc1ccccc1)C(=O)O |  |

| inhibition [1] | IC50 [2] | SMILES | further results |
| --- | --- | --- | --- |
|  | > 200 µM | CC(C)[C@H](NC(=O)CCSc1ccc(-c2ccc(CCC(=O)O)cc2)cc1)C(=O)O |  |
| 9% |  | CC(C)[C@H](NC(=O)CCCc1ccccc1)C(=O)O |  |
| 0% |  | CC(C)[C@H](NC(=O)CCOc1ccccc1)C(=O)O |  |
| 0% |  | C[C@H](NC(=O)CSc1ccccc1)C(=O)O |  |
| 19% |  | C[C@H](NC(=O)CCSc1ccccc1)C(=O)O |  |
| 0% |  | O=C(CCOc1ccccc1)N[C@@H](Cc1ccccc1)C(=O)O |  |
| 31% |  | CC(C)[C@H](NC(=O)CCOc1ccc(Cl)cc1)C(=O)O |  |
| 0% |  | O=C(CCSc1ccccc1)N[C@@H](Cc1ccccc1)C(=O)O |  |
| 0% |  | C[C@H](NC(=O)COc1ccccc1)C(=O)O |  |
|  | > 200 µM | CC(C)[C@H](NC(=O)CCSc1ccc(-c2cccc(O)c2)cc1)C(=O)O |  |
| 1% |  | O=C(CCOc1ccc(Cl)cc1)N[C@@H](Cc1ccccc1)C(=O)O |  |
| 25% |  | C[C@H](NC(=O)CSc1ccc(Cl)cc1)C(=O)O |  |
| 0% |  | O=C(CCSc1ccc(Cl)cc1)N[C@@H](Cc1ccccc1)C(=O)O |  |
| 7% |  | CC(C)[C@H](NC(=O)COc1ccccc1)C(=O)O |  |
|  | 78 µM | CC(C)[C@H](NC(=O)CCSc1ccc(-c2cccc(S(N)(=O)=O)c2)cc1)C(=O)O |  |
